Reference: ChEMBL document CHEMBL4680104, “Structure-Based Optimization of Small-Molecule Inhibitors for the β-Catenin/B-Cell Lymphoma 9 Protein-Protein Interaction” (J Med Chem, 2018)
Calls of active or inactive are those of the source. No cut-off for these calls is given here.

Assays:
[1] = Inhibition of protein interaction between beta-catenin D145A mutant (unknown origin)/N-terminal biotinylated human BCL9 ( 350 to 375 residues) incubated for 1 hr by Alpha-screen competitive inhibition assay
[2] = Inhibition of protein interaction between beta-catenin D145A/E155A mutant (unknown origin)/N-terminal biotinylated human BCL9 ( 350 to 375 residues) incubated for 1 hr by Alpha-screen competitive inhibition assay
[3] = Inhibition of protein interaction between beta-catenin K181A mutant (unknown origin)/N-terminal biotinylated human BCL9 ( 350 to 375 residues) incubated for 1 hr by Alpha-screen competitive inhibition assay
[4] = target: T1, beta-catenin-B-cell lymphoma 9 protein complex (Homo sapiens) (UniProt P35222+O00512); experiment: Inhibition of protein interaction between beta-catenin /BCL9 in human SW480 cells assessed as reduction in Wnt target genes by measuring cyclin D1 mRNA expression incubated for 24 hrs by qPCR analysis; type: cell-based
Summary of the method: (§1)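 SW480 cells at 1 × 10^6/mL were treated with a range of inhibitor concentrations for 24 h. Total RNA was extracted with TRIzol and reverse-transcribed to cDNA. SYBR Green qPCR was run for Axin2, LEF1 and cyclin D1, with HPRT as a non-target housekeeping gene. CT values were normalized to GAPDH. Triplicate.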

[5] = target: T1, beta-catenin-B-cell lymphoma 9 protein complex (Homo sapiens); experiment: Inhibition of protein interaction between beta-catenin /BCL9 in human SW480 cells assessed as reduction in Wnt target genes by measuring LEF1 mRNA expression incubated for 24 hrs by qPCR analysis; type: cell-based; summary of the method: as §1
[6] = target: T1, beta-catenin-B-cell lymphoma 9 protein complex (Homo sapiens); experiment: Inhibition of protein interaction between beta-catenin /BCL9 in human SW480 cells assessed as reduction in Wnt target genes by measuring cyclin D1 protein expression at 2 to 8 uM incubated for 24 hrs by Western blot analysis; type: cell-based; conditions: dose 2-8 µM
Summary of the method: (§2)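 SW480 cells at 1 × 10^6 cells/mL were treated with a range of inhibitor concentrations for 24 h. Cells were lysed in Tris/NaCl/NP-40/deoxycholate/SDS buffer with protease inhibitors. Lysates were run on 8% SDS-PAGE and blotted to nitrocellulose. Blots were probed overnight at 4 °C for total β-catenin (mostly the E-cadherin-bound pool), active β-catenin (dephosphorylated S37/T41), cyclin D1, c-myc and β-tubulin. Detection used infrared secondary antibodies. Duplicate.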

[7] = target: T1, beta-catenin-B-cell lymphoma 9 protein complex (Homo sapiens); experiment: Inhibition of protein interaction between beta-catenin /BCL9 in human SW480 cells assessed as reduction in active form of beta-catenin expression incubated for 24 hrs by Western blot analysis; type: cell-based; summary of the method: as §2
SW480 [8] = experiment: Effect on E-cadherin-bound beta-catenin levels in human SW480 cells at 2 to 8 uM incubated for 24 hrs by Western blot analysis; type: functional, cell-based; conditions: dose 2-8 µM; summary of the method: as §2
[9] = Effect on HPRT mRNA expression in human SW480 cells at 1 uM incubated for 24 hrs by qPCR analysis relative to control; type: ADME, cell-based; conditions: read-out: FC
Summary of the method: (§3)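 SW480 cells at 1 × 10^6/mL were treated with inhibitor for 24 h. Total RNA was extracted with TRIzol and cDNA made by first-strand synthesis. SYBR green qPCR used human HPRT primers, with CT values normalised to GAPDH as internal reference. Performed in triplicate.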

[10] = Effect on HPRT mRNA expression in human SW480 cells at 2 uM incubated for 24 hrs by qPCR analysis relative to control; type: ADME, cell-based; conditions: read-out: FC; summary of the method: as §3
[11] = Effect on HPRT mRNA expression in human SW480 cells at 4 uM incubated for 24 hrs by qPCR analysis relative to control; type: ADME, cell-based; conditions: read-out: FC; summary of the method: as §3
[12] = Effect on HPRT mRNA expression in human SW480 cells at 8 uM incubated for 24 hrs by qPCR analysis relative to control; type: ADME, cell-based; conditions: read-out: FC; summary of the method: as §3
[13] = Inhibition of protein interaction between C-terminal 6x-histidine tagged full-length beta-catenin (1 to 781 residues) (unknown origin)/N-terminal biotinylated human E-cadherin (824 to 877 residues) incubated for 1 hr by Alpha-screen competitive inhibition assay
Summary of the method: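 Full-length β-catenin (residues 1–781) with a C-terminal His6 tag was expressed in E. coli BL21(DE3) after IPTG induction at 20 °C. It was purified by Ni-NTA, anion-exchange and size-exclusion chromatography. For the assay, 40 nM β-catenin was preincubated for 30 min at 4 °C with 5 nM biotinylated BCL9 or 10 nM biotinylated E-cadherin. Inhibitor was then added for 1 h at 4 °C, followed by 10 μg/mL donor and acceptor beads for 1 h at 4 °C. IC50 was obtained by nonlinear fit and converted to Ki by the Nikolovska-Coleska method. Triplicate, mean ± SD.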

SW480 [14] = experiment: Cytotoxic activity in human SW480 cells at 800 uM incubated for 4 hrs by LDH release assay; type: cell-based; conditions: sw480, 4 h
Summary of the method: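 SW480 cells were seeded at 2 × 10^4 cells/well and kept overnight at 37 °C. They were then exposed to a range of inhibitor concentrations for 4 h. LDH in the culture supernatant was measured with a diagnostic kit by absorbance at 490 nm. Percent cytotoxicity was calculated from experimental release against maximum release, with background subtracted. Run in triplicate.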

[15] = target: T1, beta-catenin-B-cell lymphoma 9 protein complex (Homo sapiens); experiment: Inhibition of protein interaction between full-length beta-catenin (unknown origin) / full-length BCL9 (unknown origin) in human HCT-116 cell lysates incubated for 4 hrs by co-immunoprecipitation assay; type: subcellular
Summary of the method: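 HCT116 cells were lysed in 50 mM Tris pH 7.4, 150 mM NaCl, 1% NP-40, 2 mM EDTA and protease inhibitors. Lysates were incubated with a range of inhibitor concentrations for 4 h at 4 °C and precleared on protein A/G agarose. β-Catenin was immunoprecipitated overnight at 4 °C and captured on A/G beads for 3 h. Beads were washed five times and run on 8% SDS-PAGE. Blots were probed for BCL9 and E-cadherin.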

HCT-116 = experiment: Inhibition of protein interaction between full-length beta-catenin (unknown origin) / full-length E-cadherin (unknown origin) in human HCT-116 cells incubated for 24 hrs by co-immunoprecipitation assay; type: cell-based
Summary of the method: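 Intact HCT116 cells at 1 × 10^6/mL were treated with a range of inhibitor concentrations for 24 h. They were then lysed in Tris pH 7.4/NaCl/NP-40/EDTA buffer with protease inhibitors and precleared on A/G agarose. Anti-β-catenin immunoprecipitation ran overnight at 4 °C, with A/G capture for 3 h and five washes. Samples were run on 8% SDS-PAGE and immunoblotted for BCL9 and E-cadherin.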

[16] = Effect on HPRT mRNA expression in human SW480 cells at 25 uM incubated for 24 hrs by qPCR analysis relative to control; type: ADME, cell-based; conditions: read-out: FC; summary of the method: as §3
[17] = Effect on HPRT mRNA expression in human SW480 cells at 100 uM incubated for 24 hrs by qPCR analysis relative to control; type: ADME, cell-based; conditions: read-out: FC; summary of the method: as §3
[18] = Drug level in human HCT-116 cells assessed as per million cells at 50 uM incubated for 6 hrs at 37 degC in presence of DMEM media with 10% FBS; type: ADME, cell-based; conditions: hct-116, 6 h
Summary of the method: (§4)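 Cells were incubated with 50 μM compound for 6 h in 5 mL DMEM with 10% FBS, at 37 °C or at 4 °C. Cell-bound compound was quantified by a previously described method and expressed as nmol per million cells. The 4 °C incubation was used to estimate binding to the cell membrane through nonspecific association.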

[19] = Drug level in human HCT-116 cells assessed as per million cells at 50 uM incubated for 6 hrs at 4 degC in presence of DMEM media with 10% FBS; type: ADME, cell-based; conditions: hct-116, 6 h; summary of the method: as §4

SMILES	Ki [1]	Ki [2]	Ki [3]	inhibition [4]	inhibition [5]	inhibition [6]	inhibition [7]	Activity (SW480 [8])	fold induction at 1 µM [9]	fold induction at 2 µM [10]	fold induction at 4 µM [11]	fold induction at 8 µM [12]	Ki [13]	Activity (SW480 [14])	inhibition [15]	inhibition (HCT-116)	fold induction at 25 µM [16]	fold induction at 100 µM [17]	Drug uptake [18]	Drug uptake [19]
Cl.Cl.O=C(Nc1ccc(O[C@H]2CCNC2)c(-c2ccc(F)cc2)c1)c1ccc(O[C@H]2CCNC2)c(-c2ccc3ccsc3c2)c1	4.2 µM	12 µM	1.7 µM	Dose-dependent effect	Dose-dependent effect	Active	Dose-dependent effect	inactive	1.09	1.21	1.04	–	–	–	–	–	–	–	–	–
Cc1cc(F)ccc1-c1cc(NC(=O)c2ccc(O[C@H]3CCNC3)c(-c3ccc(F)c(F)c3)c2)ccc1O[C@H]1CCNC1.Cl.Cl	–	–	–	–	–	–	–	–	–	0.166	0.136	0.124	–	–	–	–	–	–	–	–
Cl.Cl.O=C(Nc1ccc(O[C@@H]2CCNC2)c(-c2cccc(-c3nn[nH]n3)c2)c1)c1ccc(O[C@H]2CCNC2)c(-c2ccc(F)c(F)c2)c1	3 µM	12 µM	4.1 µM	Dose-dependent effect	Dose-dependent effect	–	Dose-dependent effect	–	–	–	–	–	> 915 µM	Non-Toxic	Dose-dependent effect	inactive	0.99	0.969	6.6 nmol	5.1 nmol
Cl.Cl.O=C(Nc1ccc(O[C@H]2CCNC2)c(-c2ccc(F)cc2)c1)c1ccc(O[C@H]2CCNC2)c(-c2ccc(F)c(F)c2)c1	–	–	–	Dose-dependent effect	Dose-dependent effect	–	–	–	–	–	–	–	–	–	–	–	–	–	–	–
